According to paper PMC4909612 (EBioMedicine, 2016):
Values joined by “and” are separate entries in the source; they are usually repeats but may differ in a detail not shown here. Equal entries are not always repeated.

What was measured:
[1] = molecular target: human PDGFR-β (Met 1-Lys 531) protein with the Phe136/Ala136 and Phe138/Ala138 mutations (human) (UniProt P09619); assay: SPR
[2] = molecular target: human PDGFR-β (Met 1-Lys 531) protein (human) (UniProt P09619); assay: SPR
[3] = molecular target: human PDGFR-β (Met 1-Lys 531) protein (human) (UniProt P09619); assay: MST
[4] = test system: intracellular tyrosine kinase domain of human PDGFR-β; assay: PDGFR-β activity assay kit; format: biochemical; conditions: n = 6 each group
In short: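 Human PDGFR-β kinase activity was measured with a commercial PDGFR-β activity assay kit, n = 6 per group. Values are means ± SEM from three independent experiments, compared with the control group.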

Row | Kd [1] [µM] | Kd [2] | dH [2] | Kd [3] [µM] | effect on the activated intracellular tyrosine kinase domain / kinase activity of human PDGFR-β [4] | Compound
1 | 99.5 | 4.92 µM and 8.02 µM | -2.28 kcal·M^(− 1) | 5.43 |  | destruxin A5 (peptide)
2 |  |  |  |  | very obvious inhibitory effect | CCN(CC)CCNC(=O)c1c(C)[nH]c(/C=C2\C(=O)Nc3ccc(F)cc32)c1C [sunitinib]
